Measurements reported in ChEMBL document CHEMBL2440018 (J Med Chem, 2013).
The source made the active and inactive calls. The calls are words filed in the database; no cut-off is given here.

Key:
[1] = molecular target: MMP-2/MMP-14 (Homo sapiens) (UniProt P50281+P08253); assay: Selectivity ratio of Ki for human recombinant MMP-14 catalytic domain to Ki for human recombinant MMP-2
Homo sapiens = species: Homo sapiens; assay: Selectivity ratio of Ki for human recombinant MMP-8 catalytic domain to Ki for human recombinant MMP-2
[2] = molecular target: MMP-2/MMP-9 (Homo sapiens) (UniProt P08253+P14780); assay: Selectivity ratio of Ki for human recombinant MMP-9 catalytic domain to Ki for human recombinant MMP-2
[3] = molecular target: T1, Matrilysin (Homo sapiens) (UniProt P09237); assay: Inhibition of human recombinant MMP-7 at 50 uM by fluorescence spectrophotometric analysis relative to control
T1 sequence (whole entry): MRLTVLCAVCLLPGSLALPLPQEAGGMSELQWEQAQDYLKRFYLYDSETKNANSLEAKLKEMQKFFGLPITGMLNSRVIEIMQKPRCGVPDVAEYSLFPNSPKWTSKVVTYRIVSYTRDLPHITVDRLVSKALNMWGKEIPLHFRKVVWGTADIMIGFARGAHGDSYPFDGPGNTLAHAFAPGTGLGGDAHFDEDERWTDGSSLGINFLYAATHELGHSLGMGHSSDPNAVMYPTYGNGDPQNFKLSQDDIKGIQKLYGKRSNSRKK

[4] = molecular target: Stromelysin-1 (Homo sapiens) (UniProt P08254); assay: Inhibition of human recombinant MMP-3 catalytic domain at 50 uM by fluorescence spectrophotometric analysis relative to control
[5] = molecular target: T2, Interstitial collagenase (Homo sapiens) (UniProt P03956); assay: Inhibition of human recombinant MMP-1 catalytic domain at 50 uM by fluorescence spectrophotometric analysis relative to control
T2 sequence (whole entry): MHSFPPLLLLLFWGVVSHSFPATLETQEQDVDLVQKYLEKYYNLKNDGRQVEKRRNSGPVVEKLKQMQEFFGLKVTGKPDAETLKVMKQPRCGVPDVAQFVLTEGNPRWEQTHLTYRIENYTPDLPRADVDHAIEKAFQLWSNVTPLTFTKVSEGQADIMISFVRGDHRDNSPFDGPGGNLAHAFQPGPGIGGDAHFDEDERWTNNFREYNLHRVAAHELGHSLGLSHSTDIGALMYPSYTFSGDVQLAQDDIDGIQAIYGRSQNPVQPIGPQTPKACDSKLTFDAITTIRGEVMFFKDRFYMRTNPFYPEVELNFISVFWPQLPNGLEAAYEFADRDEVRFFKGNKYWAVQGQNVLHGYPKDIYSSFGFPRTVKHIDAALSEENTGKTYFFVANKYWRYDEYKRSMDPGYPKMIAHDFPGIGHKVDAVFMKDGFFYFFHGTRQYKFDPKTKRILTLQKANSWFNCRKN

[6] = molecular target: T3, Matrix metalloproteinase-14 (Homo sapiens, UniProt P50281); assay: Inhibition of human recombinant MMP-14 catalytic domain using MOCAcPLGLA2pr(Dnp)AR-NH2 as substrate by fluorescence spectrophotometric analysis
[7] = molecular target: T4, Matrix metalloproteinase-9 (Homo sapiens, UniProt P14780); assay: Inhibition of human recombinant MMP-9 catalytic domain using MOCAcPLGLA2pr(Dnp)AR-NH2 as substrate by fluorescence spectrophotometric analysis
[8] = molecular target: 72 kDa type IV collagenase (Homo sapiens, UniProt P08253); assay: Inhibition of human recombinant MMP-2 using MOCAcPLGLA2pr(Dnp)AR-NH2 as substrate by fluorescence spectrophotometric analysis
[9] = molecular target: T3, Matrix metalloproteinase-14; assay: Inhibition of human recombinant MMP-14 catalytic domain using MOCAcPLGLA2pr(Dnp)AR-NH2 as substrate at 50 uM by fluorescence spectrophotometric analysis relative to control
[10] = molecular target: T4, Matrix metalloproteinase-9; assay: Inhibition of human recombinant MMP-9 catalytic domain using MOCAcPLGLA2pr(Dnp)AR-NH2 as substrate at 50 uM by fluorescence spectrophotometric analysis relative to control
Liver [11] = assay: Elimination half life in rat liver S9 fraction at 10 uM by reversed-phase UPLC/ESI-MRM analysis; assay type: ADME, subcellular; settings: s9, 10 µM
Procedure, shortened: (§1)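 Male rat liver S9 (1.0 mg) with 0.5 mM NADPH and 10 µM compound (both final) in 50 mM potassium phosphate, pH 7.4, at 37 °C, sampled over time. Aliquots were stopped with acetonitrile containing internal standard, and the supernatant was run by UPLC/ESI-MRM. Half-lives used first-order kinetics on peak-area ratios to internal standard.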

Liver [12] = assay: Primary phase half life in rat liver S9 fraction at 10 uM by reversed-phase UPLC/ESI-MRM analysis; assay type: ADME, subcellular; settings: s9, 10 µM; procedure, shortened: as §1
Liver [13] = assay: Metabolic stability in rat liver S9 fraction assessed as formation of 4-(4-(thiiran-2-ylmethylsulfonyl)phenoxy)phenol after 5 mins by reversed-phase LC/MS analysis; assay type: ADME, subcellular; settings: s9, 5 min
Procedure, shortened: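 Male rat liver S9 (1.0 mg) incubated with 10 μM compound (final) and 0.5 mM NADPH (final) in 50 mM potassium phosphate, pH 7.4, 37 °C. Aliquots taken at several time points. Reactions quenched with one volume acetonitrile containing internal standard, centrifuged, supernatant run on reversed-phase UPLC/ESI-MRM. Quantified by peak area ratio to internal standard.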

Plasma [14] = assay: Metabolic stability in C57Bl/6J mouse plasma assessed as formation of ND-322 at 25 mg/kg, sc measured at 10 to 300 mins; assay type: ADME, organism-based; set-up: dose 25 mg/kg, route subcutaneous; settings: in vivo
Procedure, shortened: (§2)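 Female C57Bl/6J mice (6–8 weeks, 16–19 g) received a single 100 µL sc dose equivalent to 25 mg/kg, in 10% DMSO/25% Tween 80/65% water or 80% propylene glycol/20% DMSO. Terminal heparinised vena cava blood gave plasma, and saline-perfused whole brain was taken; n = 3 per time point. Acetonitrile extracts with internal standard were run by UPLC/ESI-MRM against matrix calibration curves, linear 0.05–5 µM.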

Brain [15] = assay: Metabolic stability in C57Bl/6J mouse brain assessed as formation of ND-322 at 25 mg/kg, sc measured at 10 to 300 mins; assay type: ADME, organism-based; set-up: dose 25 mg/kg, route subcutaneous; settings: in vivo; procedure, shortened: as §2
[16] = Ratio of AUC in brain to plasma in C57Bl/6J mouse at 25 mg/kg, sc; assay type: ADME, organism-based; set-up: dose 25 mg/kg, route subcutaneous; settings: brain and plasma, read-out: Ratio AUC
Plasma [17] = assay: Elimination half life in C57Bl/6J mouse plasma at 25 mg/kg, sc; assay type: ADME, organism-based; set-up: dose 25 mg/kg, route subcutaneous; settings: in vivo
Procedure, shortened: (§3)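 Mice were dosed sc once at 25 mg/kg; plasma and perfused brain (n = 3 per time point) were quantified by UPLC/ESI-MRM. AUC0-last came from the mean concentration-time curve by the trapezoidal rule, and AUC0-∞ = AUC0-last + Clast/k. α and β half-lives came from linear regression on the linear portion of the concentration-time data, with t1/2 = ln2/k.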

Brain [18] = assay: Elimination half life in C57Bl/6J mouse brain at 25 mg/kg, sc; assay type: ADME, organism-based; set-up: dose 25 mg/kg, route subcutaneous; settings: in vivo; procedure, shortened: as §3
[19] = Primary phase half life in C57Bl/6J mouse plasma at 25 mg/kg, sc; assay type: ADME, organism-based; set-up: dose 25 mg/kg, route subcutaneous; settings: read-out: alphat1/2; procedure, shortened: as §3
[20] = Primary phase half life in C57Bl/6J mouse brain at 25 mg/kg, sc; assay type: ADME, organism-based; set-up: dose 25 mg/kg, route subcutaneous; settings: read-out: alphat1/2; procedure, shortened: as §3
Plasma [21] = assay: AUC (0 to infinity) in C57Bl/6J mouse plasma at 25 mg/kg, sc; assay type: ADME, organism-based; set-up: time infinity, dose 25 mg/kg, route subcutaneous; settings: in vivo; procedure, shortened: as §3
Brain [22] = assay: AUC (0 to infinity) in C57Bl/6J mouse brain at 25 mg/kg, sc; assay type: ADME, organism-based; set-up: time infinity, dose 25 mg/kg, route subcutaneous; settings: in vivo; procedure, shortened: as §3
Plasma [23] = assay: AUC (0 to last) in C57Bl/6J mouse plasma at 25 mg/kg, sc; assay type: ADME, organism-based; set-up: time 0 - last, dose 25 mg/kg, route subcutaneous; settings: in vivo; procedure, shortened: as §3
Brain [24] = assay: AUC (0 to last) in C57Bl/6J mouse brain at 25 mg/kg, sc; assay type: ADME, organism-based; set-up: dose 25 mg/kg, route subcutaneous; settings: in vivo; procedure, shortened: as §3
Brain [25] = assay: Drug uptake in C57Bl/6J mouse brain measured per mg of tissue at 25 mg/kg, sc measured at 5 hrs by reversed phase UPLC/ESI-MRM analysis; assay type: ADME, organism-based; set-up: dose 25 mg/kg, route subcutaneous; settings: in vivo; procedure, shortened: as §2
[26] = Plasma concentration in C57Bl/6J mouse at 25 mg/kg, sc measured at 5 hrs by reversed phase UPLC/ESI-MRM analysis; assay type: ADME, organism-based; set-up: dose 25 mg/kg, route subcutaneous; procedure, shortened: as §2
Brain [27] = assay: Drug uptake in C57Bl/6J mouse brain at 25 mg/kg, sc measured at 10 mins by reversed phase UPLC/ESI-MRM analysis; assay type: ADME, organism-based; set-up: dose 25 mg/kg, route subcutaneous; settings: in vivo; procedure, shortened: as §2
Plasma [28] = assay: Plasma concentration in C57Bl/6J mouse at 25 mg/kg, sc measured at 10 mins by reversed phase UPLC/ESI-MRM analysis; assay type: ADME, organism-based; set-up: dose 25 mg/kg, route subcutaneous; settings: in vivo; procedure, shortened: as §2
Liver [29] = assay: Half life in rat liver S9 fraction at 10 uM by reversed-phase UPLC/ESI-MRM analysis; assay type: ADME, subcellular; settings: s9, 10 µM; procedure, shortened: as §1
Neutrophil collagenase = Neutrophil collagenase (Homo sapiens, UniProt P22894); assay: Inhibition of human recombinant MMP-8 catalytic domain using […] as substrate by fluorescence spectrophotometric analysis
Chain of Neutrophil collagenase (P22894 whole entry, the tested form may be a part): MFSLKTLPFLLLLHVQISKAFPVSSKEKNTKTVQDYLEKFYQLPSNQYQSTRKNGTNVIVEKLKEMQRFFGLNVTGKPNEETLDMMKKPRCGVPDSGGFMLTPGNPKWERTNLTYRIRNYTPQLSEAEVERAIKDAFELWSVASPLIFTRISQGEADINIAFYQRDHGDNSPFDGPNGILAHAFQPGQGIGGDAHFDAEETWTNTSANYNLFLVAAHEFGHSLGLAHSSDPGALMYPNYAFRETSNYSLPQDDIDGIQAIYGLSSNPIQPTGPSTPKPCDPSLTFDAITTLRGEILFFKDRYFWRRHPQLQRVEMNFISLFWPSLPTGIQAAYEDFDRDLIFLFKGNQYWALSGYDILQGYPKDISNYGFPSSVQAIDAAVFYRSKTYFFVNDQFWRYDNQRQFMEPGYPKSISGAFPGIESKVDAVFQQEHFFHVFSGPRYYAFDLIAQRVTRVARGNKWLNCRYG

Chain of 72 kDa type IV collagenase (P08253 whole entry, the tested form may be a part): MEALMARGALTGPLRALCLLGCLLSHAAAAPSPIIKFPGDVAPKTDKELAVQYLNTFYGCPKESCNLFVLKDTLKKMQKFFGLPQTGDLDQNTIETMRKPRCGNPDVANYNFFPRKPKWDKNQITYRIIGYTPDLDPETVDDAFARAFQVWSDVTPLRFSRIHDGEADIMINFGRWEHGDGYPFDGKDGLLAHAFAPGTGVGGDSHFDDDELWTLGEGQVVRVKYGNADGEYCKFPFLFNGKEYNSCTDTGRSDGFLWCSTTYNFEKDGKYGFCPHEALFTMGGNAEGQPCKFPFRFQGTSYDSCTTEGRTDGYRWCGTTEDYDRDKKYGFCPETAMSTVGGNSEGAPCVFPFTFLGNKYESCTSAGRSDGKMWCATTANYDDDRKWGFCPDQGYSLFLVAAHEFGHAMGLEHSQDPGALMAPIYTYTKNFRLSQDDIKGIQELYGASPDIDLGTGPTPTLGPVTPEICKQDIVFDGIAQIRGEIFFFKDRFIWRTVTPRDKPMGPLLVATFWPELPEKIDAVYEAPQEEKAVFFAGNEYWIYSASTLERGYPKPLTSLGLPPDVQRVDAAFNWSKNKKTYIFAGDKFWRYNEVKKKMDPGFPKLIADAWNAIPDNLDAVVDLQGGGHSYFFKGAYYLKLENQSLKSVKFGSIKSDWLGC
T4 sequence (P14780 whole entry, the tested form may be a part): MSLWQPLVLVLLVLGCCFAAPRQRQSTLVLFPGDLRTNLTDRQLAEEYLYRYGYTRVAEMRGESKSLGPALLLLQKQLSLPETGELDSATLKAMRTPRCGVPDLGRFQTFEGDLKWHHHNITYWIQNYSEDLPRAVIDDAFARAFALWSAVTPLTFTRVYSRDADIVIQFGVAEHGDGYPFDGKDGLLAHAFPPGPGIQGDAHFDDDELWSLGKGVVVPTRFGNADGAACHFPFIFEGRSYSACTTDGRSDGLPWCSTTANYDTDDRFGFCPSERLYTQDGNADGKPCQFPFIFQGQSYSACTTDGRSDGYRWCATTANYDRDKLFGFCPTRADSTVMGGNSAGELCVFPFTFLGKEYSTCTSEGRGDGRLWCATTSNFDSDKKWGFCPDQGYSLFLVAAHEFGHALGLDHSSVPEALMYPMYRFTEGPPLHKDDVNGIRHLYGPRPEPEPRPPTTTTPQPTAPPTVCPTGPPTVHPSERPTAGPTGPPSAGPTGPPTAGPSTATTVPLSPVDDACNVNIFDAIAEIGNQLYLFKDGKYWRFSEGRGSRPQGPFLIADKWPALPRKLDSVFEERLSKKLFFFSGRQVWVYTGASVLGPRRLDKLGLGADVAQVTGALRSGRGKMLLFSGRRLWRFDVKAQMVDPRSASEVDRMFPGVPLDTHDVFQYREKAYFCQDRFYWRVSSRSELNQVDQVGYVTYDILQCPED

Row | SMILES | Ratio Ki [1] | Ratio Ki (Homo sapiens) | Ratio Ki [2] | inhibition [3] | inhibition [4] | inhibition [5] | Ki [6] | Ki [7] | Ki [8] | inhibition [9] | inhibition [10] | also measured
1 | CCCNC(=O)Oc1ccc(Oc2ccc(S(=O)(=O)CC3CS3)cc2)cc1 (stereo not drawn) | 20 | 20 | 20 | 2% | 38% | inactive | 27000 nM | 52000 nM | 760 nM | – | – | –
2 | CC(C)NC(=O)Nc1ccc(Oc2ccc(S(=O)(=O)CC3CS3)cc2)cc1 (stereo not drawn) | 20 | 20 | 20 | 6% | 4% | inactive | – | – | 420 nM | 37% | 26% | –
3 | Nc1ccc(Oc2ccc(S(=O)(=O)CC3CS3)cc2)cc1 (stereo not drawn) | – | – | – | – | – | – | – | – | – | – | – | beta t1/2 (Liver [11]): 59 min; alphat1/2 (Liver [12]): 14 min
4 | CCOC(=O)Oc1ccc(Oc2ccc(S(=O)(=O)CC3CS3)cc2)cc1 (stereo not drawn) | – | – | 2 | 9% | 39% | inactive | 2700 nM | – | 230 nM | – | – | Stability (Liver [13]): Unstable
5 | CCNC(=O)Nc1ccc(Oc2ccc(S(=O)(=O)CC3CS3)cc2)cc1 (stereo not drawn) | 20 | 20 | 20 | 7% | inactive | inactive | – | – | 440 nM | 17% | 28% | Stability (Plasma [14]): Stable; Stability (Brain [15]): Stable; Kp [16]: 0.0738; beta t1/2 (Plasma [17]): 61.9 min; beta t1/2 (Brain [18]): 204 min; half-life [19]: 8.38 min; half-life [20]: 18.2 min; AUC (Plasma [21]): 187 µM·min; AUC (Brain [22]): 13.8 pmol·min/mg; AUClast (Plasma [23]): 181 µM·min; AUClast (Brain [24]): 9.86 pmol·min/mg; Drug uptake (Brain [25]): 0.0133 pmol; concentration at 5 h [26]: 70.4 nM; Drug uptake (Brain [27]): Active; Drug uptake (Plasma [28]): Active; t1/2 (Liver [29]): 40.7 min; Ki (Neutrophil collagenase): 17000 nM
6 | CC(C)OC(=O)Nc1ccc(Oc2ccc(S(=O)(=O)CC3CS3)cc2)cc1 (stereo not drawn) | – | – | 2 | inactive | inactive | inactive | 2500 nM | 2700 nM | 680 nM | – | – | –
7 | CCCNC(=O)Nc1ccc(Oc2ccc(S(=O)(=O)CC3CS3)cc2)cc1 (stereo not drawn) | 20 | 20 | 20 | inactive | 18% | inactive | – | – | 560 nM | 8% | 7% | –
8 | CNC(=O)Nc1ccc(Oc2ccc(S(=O)(=O)CC3CS3)cc2)cc1 (stereo not drawn) | 20 | 20 | 20 | 8% | 21% | inactive | 19000 nM | 9900 nM | 240 nM | – | – | –
